We go through 4 compounds from ChEMBL document CHEMBL1811872, “Tryptophan 2,3-dioxygenase (TDO) inhibitors. 3-(2-(pyridyl)ethenyl)indoles as potential anticancer immunomodulators” (J Med Chem, 2011).

pIC50, pKi: −log10 of the molar value. Some results are limits rather than exact numbers.

Data set [1] concerns the target 5-hydroxytryptamine receptor 2B (Homo sapiens, UniProt P41595). The experiment in a line: Displacement of [125I](+/-)-DOI from human 5HT2B receptor. A general note: In a radioligand displacement assay an active substance lowers the binding of a labelled ligand.
Data set [2] is described as follows: Cytotoxicity against mouse P815B cells […] by MTT assay. It is filed as functional. As to conditions: read-out: LD50 (the source's name). (In general: Tetrazolium dyes change colour on reduction, which living cells bring about.)
The nature of data set [3]: Plasma concentration in DBA/2 mouse at 160 mg/kg/day, po administered for 7 days with water. It is filed as ADME, organism-based. Also on record: route oral. The method in brief:
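DBA/2 mice received the compound dissolved in drinking water (1 mg/mL) ad libitum. Mean water intake was 4.0 mL/mouse/day, giving about 160 mg/kg/day. Plasma levels of compound, L-Trp and kynurenine were measured at days 0, 1, 2 and 7.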

The target of data set [4] is Tryptophan 2,3-dioxygenase (Mus musculus, UniProt P48776). Kind of data set: Inhibition of mouse TDO expressed in mouse P815B cells assessed as inhibition of tryptophan catabolism by measuring kynurenine production after 8 hrs by HPLC analysis. It is filed as cell-based.
Data set [5] can be described thus: Solubility of the compound in phosphate buffered saline at pH 7.4. It is filed as physicochemical. In a few lines: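 Solubility was measured experimentally in phosphate buffer (PBS), pH 7.4, at room temperature.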
Data set [6] concerns the target T1, MAO-B (amine oxidase [flavin-containing] B) (Homo sapiens, UniProt P27338).
T1 sequence (P27338 whole entry): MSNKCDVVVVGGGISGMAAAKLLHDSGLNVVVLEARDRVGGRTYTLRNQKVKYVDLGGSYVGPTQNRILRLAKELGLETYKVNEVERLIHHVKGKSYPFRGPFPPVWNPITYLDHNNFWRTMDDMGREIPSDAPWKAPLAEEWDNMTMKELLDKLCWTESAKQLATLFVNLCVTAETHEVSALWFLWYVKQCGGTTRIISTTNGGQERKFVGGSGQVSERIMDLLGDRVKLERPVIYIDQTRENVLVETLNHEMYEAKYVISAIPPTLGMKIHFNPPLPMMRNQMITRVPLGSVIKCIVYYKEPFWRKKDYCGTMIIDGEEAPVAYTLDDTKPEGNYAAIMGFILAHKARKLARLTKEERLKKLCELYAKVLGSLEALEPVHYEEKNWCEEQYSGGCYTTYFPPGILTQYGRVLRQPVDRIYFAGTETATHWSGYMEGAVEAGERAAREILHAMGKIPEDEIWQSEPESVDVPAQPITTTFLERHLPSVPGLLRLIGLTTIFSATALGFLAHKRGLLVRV
The experiment in a line: Inhibition of MAO-B at 10 uM relative to control.

Data set [7] in a line: Chemical stability of the compound in phosphate buffered saline assessed as compound remaining at pH 7.4 after 1.5 hrs. It is filed as physicochemical. The following applies: read-out: Stability. The method in brief:
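Compound was incubated in phosphate-buffered saline, pH 7.4, for 1.5 h; read-out was the percentage of compound recovered.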

The test system of data set [8] is Mus musculus. Kind of data set: Toxicity in mouse P815B cells expressing TDO xenografted immunized mouse at 160 mg/kg/day, po administered with water. The following applies: in vivo. Also on record: route oral. It is filed as organism-based.
In data set [9] the target is T2, MAO-A (amine oxidase [flavin-containing] A) (Homo sapiens, UniProt P21397).
T2 sequence (P21397 whole entry): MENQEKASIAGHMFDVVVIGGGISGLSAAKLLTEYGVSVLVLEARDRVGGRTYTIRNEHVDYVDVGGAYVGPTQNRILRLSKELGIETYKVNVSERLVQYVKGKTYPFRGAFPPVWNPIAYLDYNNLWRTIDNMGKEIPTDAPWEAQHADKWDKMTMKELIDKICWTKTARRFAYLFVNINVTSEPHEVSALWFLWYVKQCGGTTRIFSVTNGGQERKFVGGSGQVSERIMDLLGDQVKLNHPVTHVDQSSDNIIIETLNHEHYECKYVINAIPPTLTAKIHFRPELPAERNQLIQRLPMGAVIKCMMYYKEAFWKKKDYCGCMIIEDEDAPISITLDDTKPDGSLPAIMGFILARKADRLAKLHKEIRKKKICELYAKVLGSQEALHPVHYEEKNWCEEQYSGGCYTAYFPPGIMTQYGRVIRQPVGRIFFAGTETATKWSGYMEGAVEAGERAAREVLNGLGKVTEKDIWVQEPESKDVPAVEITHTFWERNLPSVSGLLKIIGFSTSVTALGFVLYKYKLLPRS
The experiment in a line: Inhibition of MAO-A at 10 uM relative to control.

A short description of data set [10]: Displacement of [3H]prazosin from adrenergic alpha1 receptor.
The nature of data set [11]: Displacement of [3H]RX821002 from adrenergic alpha2 receptor.

Tryptophan 2,3-dioxygenase, sequence (P48776 whole entry): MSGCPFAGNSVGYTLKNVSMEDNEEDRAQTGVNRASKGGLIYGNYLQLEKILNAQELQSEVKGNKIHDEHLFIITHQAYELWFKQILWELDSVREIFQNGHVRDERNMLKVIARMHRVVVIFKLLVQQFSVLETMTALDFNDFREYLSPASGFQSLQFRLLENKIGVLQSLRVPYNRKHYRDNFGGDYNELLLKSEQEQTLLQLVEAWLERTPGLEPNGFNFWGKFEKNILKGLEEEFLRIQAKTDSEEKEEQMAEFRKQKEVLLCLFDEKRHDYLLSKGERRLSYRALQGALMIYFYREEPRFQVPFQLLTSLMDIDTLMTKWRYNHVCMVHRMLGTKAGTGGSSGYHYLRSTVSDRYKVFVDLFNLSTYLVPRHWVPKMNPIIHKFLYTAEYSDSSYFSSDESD
5-hydroxytryptamine receptor 2B, sequence (P41595 whole entry): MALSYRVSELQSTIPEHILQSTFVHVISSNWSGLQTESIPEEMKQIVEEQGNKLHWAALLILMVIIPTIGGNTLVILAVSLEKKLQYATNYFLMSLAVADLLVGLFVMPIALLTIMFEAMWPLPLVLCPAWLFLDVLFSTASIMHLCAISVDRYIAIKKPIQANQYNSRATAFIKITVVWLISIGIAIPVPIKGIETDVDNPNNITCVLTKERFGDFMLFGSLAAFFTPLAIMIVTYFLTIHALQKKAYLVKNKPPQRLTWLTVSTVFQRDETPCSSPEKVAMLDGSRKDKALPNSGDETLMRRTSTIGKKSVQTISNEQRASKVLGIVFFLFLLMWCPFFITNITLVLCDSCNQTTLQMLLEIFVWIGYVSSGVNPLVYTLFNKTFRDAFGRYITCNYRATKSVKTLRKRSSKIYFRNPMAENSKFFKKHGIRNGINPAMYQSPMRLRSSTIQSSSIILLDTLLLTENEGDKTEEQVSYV

Usually pKi stands for the negative decadic logarithm of the Ki, by convention in mol/L. A low value points to a high Ki. The compound `COc1cc(CC(C)N)c(OC)cc1I` (racemic) showed a pKi in data set [1] of 8.70.
Broadly, the pIC50 is the IC50 on a negative log10 scale, so that one unit is a factor of ten. The solubility is the concentration that dissolves in the medium under given conditions. As a reminder, the inhibition is the change of the read-out against control, counted positive when it falls. A lower inhibition goes with a response near the control. With `Fc1ccc2c(/C=C/c3nnn[nH]3)c[nH]c2c1`, the CC50 in data set [2] was over 400000 nM. The concentration at 168 h in data set [3] was 60 µM. Also, the pIC50 in [4] is 5.70. Moreover, the solubility in data set [5] is over 300 µM. Also, the inhibition at 10 µM in [6] and in data set [9] was under 10% in each case. Moreover, the remaining at 1.5 h in data set [7] was 93.3%. For the same compound, the Activity entry in data set [8] is recorded as “Non-toxic”.
With `COc1cc2nc(N3CCN(C(=O)c4ccco4)CC3)nc(N)c2cc1OC` [PRAZOSIN], the pKi in data set [10] is 10.15.
`COC(=O)[C@@H]1[C@H]2C[C@H]3c4[nH]c5ccccc5c4CCN3C[C@@H]2CC[C@@H]1O` [YOHIMBINE] had a pKi in data set [11] of 7.48.
